Screening data from PubChem.
STAT3 activator: increases IL-6 driven STAT3 reporter signal; U3A cells, IL-6 STAT3-luciferase reporter, luminescence; 100% = signal with IL-6 EC80 alone; activation (% of control), % at 5.6 µM; actives 0.91% (n = 190,000); AID 871;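 active means activation above the screen-wide mean of compound activation plus 3 SD, cut at about 130% in these data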;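 further: 0% = background luminescence of wells with medium and substrate only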
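Detection: reporter luminescence signal / Assay system: STAT1-lacking human U3A cells, STAT3 luciferase reporter / Incubation: compound pre-incubation 1 h before IL-6, then 6 h stimulation at 37 °C / Control set: IL-6-only high control / Read-out: % activation relative to IL-6 control / Probe or stimulus: Interleukin-6, 33 ng/mL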
APP 5'UTR act: activates APP 5'UTR luciferase reporter; SH-SY5Y APP 5'UTR luciferase reporter, luminescence; zero percent = DMSO vehicle wells; activation, % at 2 µM; actives 1% (n = 190,000);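 active means activation above a set limit, based on mean plus 3 SD of controls, cut at about 140% in these data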
NF-kB neuron act: NF-kB expression increase, human neuronal cells; AID 1239; NF-kB reporter expression; stronger effect = higher value; actives 1.6% (n = 190,000); fold change at 12.5 µM; in the data active means fold change above about 3.3
Pf gamet viab: P. falciparum stage V gametocyte viability inhibition; P. falciparum stage V gametocytes, ATP luminescence, 24 h; inhibition, % at 10.9 µM; actives 0.065% (n = 150,000); AID 743093;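 active means inhibition above the mean plus 3 SD of compounds within the control limits, set per campaign, cut at about 38% in these data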;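 further: 0% = DMSO wells and 100% = medium only without gametocytes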
STAT1 blocker: inhibitors of IFN-gamma induced STAT1 signaling; inhibition, % at 5.5 µM; AID 920; NIH 3T3 STAT1-luciferase reporter, luminescence; actives 0.35% (n = 200,000);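 active means inhibition above a set limit, the mean inhibition across all tested compounds plus 3 SD, cut at about 34% in these data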;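 further: 0% = IFN-gamma with DMSO and 100% = IFN-gamma with 300 µM nifuroxazide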
STAT1 activator: STAT1 signaling activation; NIH 3T3 STAT1-luciferase reporter, IFN-gamma, luminescence; 100% = IFN-gamma alone, no compound; activation (% of control), % at 5.5 µM; actives 2.6% (n = 200,000); AID 932;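 active means activation above the screen-wide mean activation plus 3 SD, cut at about 130% in these data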;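 further: raw ratio to IFN-gamma control signal so 100% means no change and 0% no light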
STAT1 activ conf: confirmation of STAT1 signaling activators; AID 1262; shares compounds with STAT1 activator; actives 97% (n = 1,200); NIH 3T3 STAT1-luciferase reporter, IFN-gamma potentiation, luminescence; 100% = IFN-gamma EC80 alone, no compound; activation (% of control), % at 5.7 µM;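 active means activation above a set limit carried over from the earlier primary STAT1 screen, cut at about 140% in these data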;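 further: simple ratio to median IFN-gamma plus DMSO wells so 0% means no light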
NFkB act: counter-screen for STAT1 activators: NF-kappaB activation; actives 43% (n = 1,200); activation (% of control), % at 5.7 µM; shares compounds with STAT1 activator; HEK293T NF-kB luciferase reporter, TNF-alpha stimulated, luminescence; 100% = TNF-alpha with vehicle only;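 active means activation above the mean of solvent-only control wells plus 3 SD, set per campaign, cut at about 130% in these data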;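 further: TNF-alpha given at a submaximal dose yielding about 80% of full reporter signal; values are well signal over median control so 100% means no change and 0% no light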
STAT3 act 2: counter-screen for STAT1 activators: human STAT3 activation; shares compounds with STAT1 activator; U3A cells STAT3-luciferase reporter, IL-6, luminescence; cells lack STAT1; 100 = IL-6 alone, no compound effect; activation (% of control), % at 5.7 µM; actives 46% (n = 1,200); AID 1316;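 active means activation above the solvent-only control well mean plus 3 SD, set per plate batch, cut at about 110% in these data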;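 further: 0% = no luminescence and 100% = median IL-6 plus DMSO wells; higher means more STAT3 reporter activation so hits are non-selective activators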
An asterisk follows results filed as active; x = no result given. Rows were chosen to be rich in hits. Some 3.9% of all compounds tested hit in one or more screens of this group.

SMILES | STAT3 activator | APP 5'UTR act | NF-kB neuron act | Pf gamet viab | STAT1 blocker | STAT1 activator | STAT1 activ conf | NFkB act | STAT3 act 2
COC(=O)CSc1nc2ccc(C)cc2cc1C#N | 88.4 | 118.7 | 11.3* | 7.8 | -60.9 | 153.1* | 275.1* | 152.5* | 107.6
CCCCN1C(=O)N(c2nnc(C(C)(C)C)s2)C(O)C1c1ccc(C)cc1 (stereo not given) | x | x | x | -20.9 | x | x | x | x | x
Fc1cccc2sc(Nc3nc4cc5c(cc4s3)OCCO5)nc12 | 93.1 | 161.5* | 1.72 | x | -78.1 | 169.6* | 248.6* | 107.5 | 131.7*
CC(C)(C)c1ccc2c(c1)C(=O)c1ccccc1C2=O | 102.0 | 162.5* | 5.27* | -23.7 | -67.8 | 161.5* | 208.9* | 125.8 | 107.4
O=C(Nc1ccccc1)c1cc2ccccc2o1 | 65.1 | 230.4* | 8.78* | x | -48.5 | 153.2* | 227.4* | 134.3* | 98.7
CCCC(=O)Nc1ccc(-c2nc3cc(C)c(C)cc3o2)cc1 | 88.3 | 52.8 | 4.72* | x | -112.8 | 202.1* | 224.1* | 141.3* | 121.8*
CC(C)CC(=O)NNC(=O)C(C)C | 95.2 | 15.4 | 1 | -11.5 | -4.4 | 103.9 | x | x | x
Cc1cc(-n2cnnn2)ccc1C(C)C | 106.5 | 37.2 | 1.33 | 0.4 | -14.4 | 113.6 | x | x | x
Cc1ccnc(NC(=O)Nc2ccc(F)cc2)c1 | 97.1 | 84.0 | 4.81* | x | -62.9 | 157.8* | 224.4* | 131.4 | 107.5
N#Cc1ccc(/C=C(\C(=O)C(=O)O)c2ccc3ccccc3n2)cc1 | x | x | x | 4.8 | x | x | x | x | x
O=C(Nc1ccc2nsnc2c1)c1ccc2c(c1)OCO2 | 71.6 | 150.0* | 7.02* | x | -58.4 | 153.9* | 213.8* | 126.2 | 95.0
CSCCC(=O)Nc1cc(S(=O)(=O)N2CCOCC2)ccc1N1CCN(C)CC1 | 99.7 | 4.4 | 0.95 | 14.1 | 6.6 | 93.5 | x | x | x
O=C(CNCC1(N2CCOCC2)CCCCC1)Nc1ccc(Cl)cc1 | 108.5 | 18.4 | 1 | x | 5.6 | 94.2 | x | x | x
CC1(C)CC(Cc2nc(=S)[nH][nH]2)C(=O)O1 (stereo not given) | 97.4 | 11.9 | 0.91 | x | 9.8 | 90.4 | x | x | x
Nc1nc2ccc(-c3nc4ccccc4o3)cc2s1 | 84.3 | 157.4* | 10.3* | x | -57.0 | 152.5* | 230.7* | 130.4 | 102.2
Cc1ccc(SCc2cn3ccccc3n2)cc1 | x | x | x | 6.8 | x | x | x | x | x
COc1ccc(/C=C(\C#N)C(=O)OCC(=O)NC(C)c2ccccc2)cc1 (stereo not given) | 90.8 | -12.0 | 1.31 | -19.0 | 7.5 | 92.6 | x | x | x
CCOC(=O)[C@@H](C)N(C(=O)OC(C)(C)C)S(=O)(=O)N(Cc1ccccc1)[C@H](C(=O)OC)C(C)C | x | x | x | 22.9 | x | x | x | x | x
O=c1[nH]cnc2scc(-c3ccc(-c4ccccc4)cc3)c12 | 72.4 | 38.4 | 2.33 | 18.2 | -60.2 | 158.8* | 213.7* | 112.8 | 89.6
CCc1cc2c(=O)[nH]c(-c3ccccn3)nc2s1 | 96.3 | 33.7 | 0.97 | -6.5 | -55.8 | 152.5* | 188.7* | 136.7* | 103.7
CCOC(=O)C1CCN(c2ncnc3c2cnn3-c2ccc(OC)cc2)CC1 | 93.5 | 18.6 | 1.07 | -4.7 | -12.9 | 111.8 | x | x | x
N/C(=N\OC(=O)COc1cc(Cl)c(Cl)cc1Cl)c1ccccn1 | 98.8 | 161.2* | 5.39* | 12.9 | -66.5 | 159.3* | 192.2* | 142.6* | 112.9*
CN(C)CCNC(=O)c1sc2cccc(F)c2c1Cl | 95.0 | -18.1 | 1.27 | -2.3 | -4.2 | 102.6 | x | x | x
COc1ccccc1-c1nn2c(-c3ccco3)nnc2s1 | 90.4 | 44.1 | 1.4 | x | -78.7 | 172.1* | 192.3* | 137.9* | 107.7
CC(C)(C)OC(=O)N1CCC(CNC(=O)c2cccs2)CC1 | x | x | x | 9.0 | x | x | x | x | x
SMILES | STAT3 activator | APP 5'UTR act | NF-kB neuron act | Pf gamet viab | STAT1 blocker | STAT1 activator | STAT1 activ conf | NFkB act | STAT3 act 2
O=C(Cn1nc2n(c1=O)-c1ccccc1SC2)N/N=C/c1cccnc1 | x | x | x | -5.8 | x | x | x | x | x
Cc1ccc(S(=O)(=O)N2CCC(C(=O)N/N=C/c3ccncc3)CC2)cc1 | 113.0 | -10.0 | 1 | -11.5 | 0.0 | 99.0 | x | x | x
COc1ccc(-c2cc(C(=O)Nc3ccccc3)on2)cc1 | 112.5 | -5.8 | 1.78 | 18.0 | -88.8 | 178.9* | 156.5* | 128.0 | 110.2
Cc1cc(NS(=O)(=O)c2ccc(NC(=S)Nc3ccc(Cl)cc3C)cc2)no1 | x | x | x | -11.4 | x | x | x | x | x
N=c1sccn1CC(=O)NC(c1ccccc1)c1ccccc1 | 103.5 | 7.5 | 1 | x | -10.8 | 106.7 | x | x | x
Cc1ccc(C(=O)c2cc3ccccc3o2)cc1 | 83.5 | 148.4* | 3.9* | x | -62.2 | 156.8* | 195.5* | 139.3* | 103.1
COc1ccc(OC)c(/C=C/C(=O)NC2=NCCS2)c1 | 102.8 | 19.1 | 1.2 | -9.2 | -11.2 | 109.1 | x | x | x
Cc1ccc(NC(=O)c2c(C)nc3ccccn23)cc1C | 91.8 | 168.4* | 3.79* | 24.2 | -59.3 | 154.4* | 190.7* | 139.4* | 97.3
O=C(N/N=C/c1ccc2c(c1)OCO2)c1cccs1 | 91.9 | 72.3 | 4.3* | -49.2 | -84.2 | 174.4* | 204.0* | 133.5* | 117.0*
CC(=O)Nc1ccc(C(=O)OCC(=O)Nc2c(F)cccc2F)cc1 | x | x | x | -1.6 | x | x | x | x | x
Cc1cc(OCC(=O)N(C)C2CCCCC2)cc(C)c1Cl | 100.6 | 22.5 | 1.97 | -20.1 | -21.6 | 117.7 | x | x | x
CCOc1ccc(NC(=O)CCC(=O)NNS(=O)(=O)c2ccccc2[N+](=O)[O-])cc1 | 103.8 | 20.1 | 1.02 | 6.7 | 4.0 | 94.4 | x | x | x
O=C(/C=C/Nc1ccc(F)cc1)c1ccc(Br)cc1 | 86.0 | 134.6 | x | 16.6 | -78.0 | 172.3* | 218.1* | 131.5 | 104.1
CCOC(=O)C1(Cc2ccccc2)CCCN(S(=O)(=O)N(C)C)C1 (stereo not given) | x | x | x | -15.3 | x | x | x | x | x
O=c1oc2ccccc2cc1-c1csc(NN=C2CCCCC2)n1 | 91.8 | 62.8 | 1.86 | x | -15.0 | 113.5 | x | x | x
COc1ccc(-n2ncc3c(NCC4CCCO4)ncnc32)cc1 (stereo not given) | 94.5 | 113.6 | 2.71 | x | -79.3 | 172.5* | 182.2* | 131.0 | 122.1*
Cc1ccc(-c2nc(Nc3ccccc3)n[nH]2)cc1 | 95.5 | 188.1* | 10.1* | x | -101.1 | 193.2* | 290.2* | 153.1* | 121.7*
CCCNC(=O)C1(CC2CC(c3ccccc3)=NO2)CCN(C(=O)Cc2ccc(F)cc2)CC1 (stereo not given) | x | x | x | 9.0 | x | x | x | x | x
CCNC(=S)/N=C(\N)Nc1nc(C)c2cc(C)ccc2n1 | 127.1 | 66.3 | 2 | 15.0 | -91.4 | 182.2* | 178.8* | 141.1* | 125.2*
Cc1ccsc1C(=O)N/N=C/c1ccc2c(c1)OCO2 | 70.5 | 158.1* | 6.15* | 13.6 | -68.3 | 161.1* | 225.8* | 105.8 | 92.4
Cn1c(O)c(C=Nc2ccc(Br)cc2)sc1=O | 99.9 | 165.2* | 1.9 | 7.0 | -64.8 | 160.2* | 189.1* | 135.7* | 98.7
